Test results published in ChEMBL document CHEMBL3045116, “Synthesis and biological evaluation of 2-(5-substituted-1-((diethylamino)methyl)-2-oxoindolin-3-ylidene)-N-substituted-hydrazinecarbothioamides” (Med Chem Res, 2013).

Tests used:
Influenza B virus = experiment: Antiviral activity against Influenza B virus infected in MDCK cells assessed as reduction of virus-induced cytopathic effect after 3 days by colorimetric formazan-based MTS assay; type: functional, organism-based; details: 72 h
In short: (§1)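 Confluent cell monolayers were infected with 100 CCID50 of virus, and serial dilutions of compound were added at the time of infection.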

[1] = system: Respiratory syncytial virus; experiment: Antiviral activity against Respiratory syncytial virus infected human HeLa cells assessed as reduction of virus-induced cytopathic effect after 3 days by colorimetric formazan-based MTS assay; type: functional, organism-based; details: 72 h; in short: as §1
Influenza A virus = experiment: Antiviral activity against Unidentified Influenza A virus (H1N1) infected MDCK cells assessed as reduction of virus-induced cytopathic effect after 3 days by colorimetric formazan-based MTS assay; type: functional, organism-based; details: 72 h; in short: as §1
[2] = (§2) Cytotoxicity against Homo sapiens (human) HeLa cells assessed as change in cellular morphology; type: cell-based; details: HeLa cells
In short: (§3)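 Uninfected cells were exposed to compound in parallel with the antiviral cultures. The read-out is the minimum cytotoxic concentration that causes a microscopically detectable alteration of normal cell morphology.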

Influenza A virus H3N2 = experiment: Antiviral activity against Influenza A virus H3N2 infected MDCK cells assessed as reduction of virus-induced cytopathic effect after 3 days by colorimetric formazan-based MTS assay; type: functional, organism-based; details: 72 h; in short: as §1
[3] = system: Mammalian orthoreovirus 1; experiment: Antiviral activity against Mammalian orthoreovirus 1 infected African green monkey Vero cells assessed as reduction of virus-induced cytopathic effect after 3 days by colorimetric formazan-based MTS assay; type: functional, organism-based; details: Mammalian orthoreovirus 1, Vero, 72 h
In short: (§4)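 Cells grown to confluency in 96-well plates ([…], Vero for lines 9–10) were infected with 100 CCID50 of virus, and serial compound dilutions were added at infection. Plates were incubated at 37 °C for 3 days, until complete CPE appeared in untreated virus controls.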

[4] = (§5) Cytotoxicity against MDCK cells assessed as change in cellular morphology; type: cell-based, Canis lupus familiaris; details: dog, MDCK cells; in short: as §3
Human respirovirus 3 = experiment: Antiviral activity against Human parainfluenza virus 3 infected African green monkey Vero cells assessed as reduction of virus-induced cytopathic effect after 3 days by colorimetric formazan-based MTS assay; type: functional, organism-based; details: Human respirovirus 3, Vero, 72 h; in short: as §4
[5] = Cytotoxicity against Chlorocebus aethiops (African green monkey) Vero cells assessed as change in cellular morphology; type: cell-based; details: chlorocebus sabaeus
Coxsackievirus B4 [6] = experiment: Antiviral activity against Human coxsackievirus B4 infected African green monkey Vero cells assessed as reduction of virus-induced cytopathic effect after 3 days by colorimetric formazan-based MTS assay; type: functional, organism-based; details: Enterovirus B, 72 h; in short: as §1
Coxsackievirus B4 [7] = experiment: Antiviral activity against Human coxsackievirus B4 infected human HeLa cells assessed as reduction of virus-induced cytopathic effect after 3 days by colorimetric formazan-based MTS assay; type: functional, organism-based; details: Enterovirus B, 72 h; in short: as §1
Respirovirus muris = experiment: Antiviral activity against Sendai virus infected African green monkey Vero cells assessed as reduction of virus-induced cytopathic effect after 3 days by colorimetric formazan-based MTS assay; type: functional, organism-based; details: 72 h
[8] = system: Vesicular stomatitis virus; experiment: Antiviral activity against Vesicular stomatitis virus infected human HeLa cells assessed as reduction of virus-induced cytopathic effect after 3 days by colorimetric formazan-based MTS assay; type: functional, organism-based; details: 72 h; in short: as §1
Human alphaherpesvirus 1 = experiment: Antiviral activity against acyclovir-resistant thymidine kinase negative Human herpesvirus 1 strain KOS infected human HEL cells assessed as reduction of virus-induced cytopathic effect after 3 days by colorimetric formazan-based MTS assay; type: functional, organism-based; details: Human alphaherpesvirus 1, KOS, 72 h; in short: as §1
[9] = system: Vesicular stomatitis virus; experiment: Antiviral activity against Vesicular stomatitis virus infected human HEL cells assessed as reduction of virus-induced cytopathic effect after 3 days by colorimetric formazan-based MTS assay; type: functional, organism-based; details: 72 h; in short: as §1
[10] = Cytotoxicity against Felis catus (cat) CRFK cells assessed as change in cellular morphology; type: cell-based; details: CRFK cells; in short: as §3
Vaccinia virus = experiment: Antiviral activity against Vaccinia virus infected human HEL cells assessed as reduction of virus-induced cytopathic effect after 3 days by colorimetric formazan-based MTS assay; type: functional, organism-based; details: Orthopoxvirus vaccinia, 72 h; in short: as §1
Felid alphaherpesvirus 1 = experiment: Antiviral activity against Felid herpesvirus 1 infected cat CRFK cells assessed as reduction of virus-induced cytopathic effect after 3 days by colorimetric formazan-based MTS assay; type: functional, organism-based; details: Felid alphaherpesvirus 1, CRFK, 72 h; in short: as §4
Human alphaherpesvirus 2 = experiment: Antiviral activity against Human herpesvirus 2 strain G infected human HEL cells assessed as reduction of virus-induced cytopathic effect after 3 days by colorimetric formazan-based MTS assay; type: functional, organism-based; details: Human alphaherpesvirus 2, strain G, 72 h; in short: as §1
[11] = system: Feline infectious peritonitis virus; experiment: Antiviral activity against Feline Infectious peritonitis virus infected cat CRFK cells assessed as reduction of virus-induced cytopathic effect after 3 days by colorimetric formazan-based MTS assay; type: functional, organism-based; details: Alphacoronavirus 1, CRFK, 72 h; in short: as §1
[12] = Cytotoxicity against Homo sapiens (human) HEL cells assessed as change in cellular morphology; type: cell-based
MDCK = experiment: as §5; type: cell-based, Canis lupus familiaris; details: dog, mdck; in short: as §3
HeLa = experiment: as §2; type: cell-based; details: hela; in short: as §3
Punta Toro virus = experiment: Antiviral activity against Punta Toro virus infected in African green monkey Vero cells assessed as reduction of virus-induced cytopathic effect after 3 days by colorimetric formazan-based MTS assay; type: functional, organism-based; details: 72 h; in short: as §1
Bacillus subtilis = experiment: Antibacterial activity against Bacillus subtilis assessed as growth inhibition at 50 ug/ml by cup-plate method (reference value: 8 to 10 mm); type: functional; details: read-out: DIZ
Escherichia coli = experiment: Antibacterial activity against Escherichia coli assessed as growth inhibition at 50 ug/ml by cup-plate method (reference value: 8 to 10 mm); type: functional; details: read-out: DIZ
Staphylococcus aureus = experiment: Antibacterial activity against Staphylococcus aureus assessed as growth inhibition at 50 ug/ml by cup-plate method (reference value: 8 to 10 mm); type: functional; details: read-out: DIZ
Salmonella typhi = experiment: Antibacterial activity against Salmonella enterica subsp. enterica serovar Typhi assessed as growth inhibition at 50 ug/ml by cup-plate method (reference value: 8 to 10 mm); type: functional; details: read-out: DIZ
Proteus vulgaris = experiment: Antibacterial activity against Proteus vulgaris assessed as growth inhibition at 50 ug/ml by cup-plate method (reference value: 8 to 10 mm); type: functional; details: read-out: DIZ
Klebsiella pneumoniae = experiment: Antibacterial activity against Klebsiella pneumoniae assessed as growth inhibition at 50 ug/ml by cup-plate method (reference value: 8 to 10 mm); type: functional; details: read-out: DIZ
L1210 = experiment: Cytotoxicity against Mus musculus (mouse) L1210 cells assessed as growth inhibition after 48 hr by coulter counter analysis; type: functional, cell-based; details: L1210, 48 h
In short: (§6)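 Cells in growth medium were allowed to proliferate with variable compound amounts at 37 °C in a humidified CO2 atmosphere. Incubation ran 48 h for L1210, 72 h for CEM and 96 h for HeLa. Cells were then counted with a Coulter counter.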

CCRF-CEM = experiment: Cytotoxicity against Homo sapiens (human) CEM cells assessed as growth inhibition after 72 hr by coulter counter analysis; type: functional, cell-based; in short: as §6

SMILES: NC(=O)c1ncn([C@@H]2O[C@H](CO)[C@@H](O)[C@H]2O)n1 [RIBAVIRIN]
- EC50 (Influenza B virus): 8.4 µM
- EC50 [1]: 4.6 µM
- EC50 (Influenza A virus): 11.5 µM
- CC50 [2]: > 250 µM
- MCC [2]: > 250 µM
- EC50 (Influenza A virus H3N2): 6.8 µM
- EC50 [3]: > 250 µM
- MCC [4]: ≥ 100 µM
- EC50 (Human respirovirus 3): 50 µM
- MCC [5]: > 250 µM
- EC50 (Coxsackievirus B4 [6]): > 250 µM
- EC50 (Coxsackievirus B4 [7]): 28.5 µM
- EC50 (Respirovirus muris): > 250 µM
- EC50 [8]: 12.1 µM

SMILES: Nc1nc2c(ncn2COC(CO)CO)c(=O)[nH]1 [GANCICLOVIR]
- EC50 (Human alphaherpesvirus 1): ≥ 20 µM
- EC50 [9]: > 100 µM
- CC50 [10]: > 100 µM
- EC50 (Vaccinia virus): > 100 µM
- EC50 (Felid alphaherpesvirus 1): 7.3 µM
- EC50 (Human alphaherpesvirus 2): 0.07 µM
- EC50 [11]: > 100 µM
- MCC [12]: > 100 µM

SMILES: NC12CC3CC(CC(C3)C1)C2 [AMANTADINE]
- EC50 (Influenza B virus): > 500 µM
- EC50 (Influenza A virus): 65.5 µM
- EC50 (Influenza A virus H3N2): 1.5 µM
- MCC [4]: > 500 µM
- CC50 (MDCK): > 500 µM

SMILES: Nc1ncnc2c1ncn2C[C@H](O)CO [(S)-DHPA]
- EC50 [1]: > 250 µM
- MCC [2]: > 250 µM
- CC50 (HeLa): > 250 µM
- EC50 (Punta Toro virus): > 250 µM
- MCC [5]: > 250 µM
- EC50 (Coxsackievirus B4 [6]): > 250 µM
- EC50 (Coxsackievirus B4 [7]): > 250 µM
- EC50 (Respirovirus muris): > 250 µM
- EC50 [8]: > 250 µM

SMILES: CC1COc2c(N3CCN(C)CC3)c(F)cc3c(=O)c(C(=O)O)cn1c23 (centres undefined) [OFLOXACIN]
- zone of inhibition at 50 µg/mL (Bacillus subtilis): 31 mm
- zone of inhibition at 50 µg/mL (Escherichia coli): 31 mm
- zone of inhibition at 50 µg/mL (Staphylococcus aureus): 31 mm
- zone of inhibition at 50 µg/mL (Salmonella typhi): 31 mm
- zone of inhibition at 50 µg/mL (Proteus vulgaris): 31 mm
- zone of inhibition at 50 µg/mL (Klebsiella pneumoniae): 31 mm

SMILES: CC(N)C12CC3CC(CC(C3)C1)C2 (centres undefined) [RIMANTADINE]
- EC50 (Influenza B virus): > 100 µM
- EC50 (Influenza A virus): 24.2 µM
- EC50 (Influenza A virus H3N2): 0.08 µM
- MCC [4]: 500 µM
- CC50 (MDCK): 259 µM

SMILES: N[C@@H](Cc1ccc(N(CCCl)CCCl)cc1)C(=O)O
- IC50 (L1210): 3.2 µM
- IC50 (CCRF-CEM): 2.2 µM
